# Hits are enriched below; roughly 8.8% of the tested compounds scored in any of these assays.
# M1 ag: agonists of M1 muscarinic receptor; CHO-M1 cells, Fluo-4 calcium fluorescence, agonist mode; stronger effect = higher value; B-score at 10 µM; actives 3% (n = 64,000);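 active = fluorescence rise, raw or as B-score row- and column-corrected plate score, outside the 99.7% band of its plate's samples, either direction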
# RORA act: activators of human nuclear receptor RORA; CHO-K1 Gal4-RORA LBD luciferase reporter, luminescence; percent increase over mock-subtracted basal signal; activation, % at 10 µM; actives 1.5% (n = 65,000);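 active = activation above the mean of all tested compounds plus 3 SD, cut at about 49% in these data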;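 note: 0% = DMSO-treated RORA cells and 100% = added signal equal to DMSO minus mock-transfected cells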
# M1 antagonist: antagonists of rat M1 muscarinic receptor. B-score at 10 µM. AID 628. CHO-M1 cells, Fluo-4 calcium, ACh EC80 antagonist mode; stronger effect = lower value. P08482. actives 3.4% (n = 64,000);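 active = calcium fluorescence response, raw or row-and-column corrected B-score, differing from the plate sample mean either way at a set confidence level, mostly lower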
# S1P1 ag pot: agonists and agonism potentiators of human S1P1 receptor; actives 0.57% (n = 56,000); AID 449; S1P1 CRE-bla cells, forskolin, beta-lactamase FRET, potentiator mode; S1P1 agonist co-added at EC20, 2 nM; 100% = saturating reference agonist, 0% = basal; activation, % at 9.5 µM; P21453;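 active = activation above a cutoff set at the mean activation of all tested compounds plus 3 SD, cut at about 54% in these data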;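 note: forskolin at 4 µM as EC80 and the EC20 agonist is SEW2871; 100% = SEW2871 at its EC100 plus forskolin at EC80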
# SF-1 act: activates the human nuclear receptor SF-1 | CHO-K1 Gal4-SF-1 LBD luciferase reporter; % increase over DMSO SF-1-specific signal | actives 1.9% (n = 65,000) | activation, % at 10 µM;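 active = activation above the mean activation of all tested compounds plus 3 SD, cut at about 50% in these data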
#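 Assay system: CHO-K1 cells co-transfected with Gal4 DBD–human SF-1 LBD, 5xGal4 luciferase reporter; doses: 10 µM only; incubation: 20 h compound exposure at 37 °C after 1 h cell settling; signal: luciferase light emission; evaluation: percent activation versus DMSO; repeats: one test per compound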
# S1P3 ag: S1P3 (human) receptor agonism; S1P3 NFAT-BLA reporter cells, FRET ratio; relative to 1 µM S1P, basal subtracted; activation, % at 4.5 µM; actives 0.1% (n = 60,000);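 active = activation above the screen-wide mean plus 3 SD, cut at about 4.5% in these data, passing the limit was not always enough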
#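 Assay system: CHO cells stably expressing human S1P3, Gα16 and NFAT-β-lactamase reporter. Timing: overnight plating, 4 h compound 37 °C, 2 h substrate RT. Signal: β-lactamase FRET emission ratio 460/535 nm. Measure: percent activation versus median 1 µM S1P response, basal-subtracted, per plate. Repeats: primary screen single test, confirmation screen in triplicate.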
# M1 agonist conf: rat M1 muscarinic agonism, confirmation | shares compounds with M1 ag | CHO-M1 cells, Fluo-4 calcium fluorescence, agonist mode; actives lie on both sides | fluorescence change (max-min) at 10 µM | actives 19% (n = 1,700);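 active = fluorescence change differs from the solvent-only DMSO control mean at a set confidence level in both duplicate runs; inconclusive = differs from solvent-only control mean in just one of two runs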;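 note: an EC20 dose of acetylcholine follows compound addition during the same imaging run; raw fluorescence intensity difference in instrument units with no normalization to controls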
# M4 agonist ctr: counter-screen for M1 agonists: activity at rat M4 receptor. shares compounds with M1 ag. CHO M4/Gqi5 cells, Fluo-4 calcium fluorescence, agonist mode; actives lie on both sides. fluorescence change (max-min) at 10 µM. actives 9% (n = 1,700). AID 1741;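 active = fluorescence change differing from the plate's solvent-only control wells at 99.7% confidence in both duplicates, whether higher or lower; inconclusive = differs from solvent controls in only one of two duplicates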
# Target sequence (P08485 whole entry, looked up): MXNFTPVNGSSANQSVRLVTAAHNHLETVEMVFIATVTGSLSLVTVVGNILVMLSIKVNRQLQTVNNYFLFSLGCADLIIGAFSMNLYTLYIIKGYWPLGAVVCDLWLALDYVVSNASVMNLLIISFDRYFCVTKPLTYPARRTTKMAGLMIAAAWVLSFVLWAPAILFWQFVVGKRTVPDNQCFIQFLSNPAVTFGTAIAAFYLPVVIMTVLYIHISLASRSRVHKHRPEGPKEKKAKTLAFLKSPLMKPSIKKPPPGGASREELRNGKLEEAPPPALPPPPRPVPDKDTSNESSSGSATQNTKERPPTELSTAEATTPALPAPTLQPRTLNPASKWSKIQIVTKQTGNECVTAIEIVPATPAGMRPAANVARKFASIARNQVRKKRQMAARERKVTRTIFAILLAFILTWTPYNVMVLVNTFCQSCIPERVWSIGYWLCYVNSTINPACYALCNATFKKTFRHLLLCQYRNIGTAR
# * = called active by the depositor; u = inconclusive; x = no result shown.
SMILES,M1 ag,RORA act,M1 antagonist,S1P1 ag pot,SF-1 act,S1P3 ag,M1 agonist conf,M4 agonist ctr
Cc1cccc(Cn2cnc3c(nnn3Cc3ccc(F)cc3)c2=O)c1,-0.0284,14.5,-0.353,10.4,6.1,-0.6,x,x
CSc1nn(CCc2ccncc2)c(=S)s1,1.2,21.4,-0.316,-11.9,-5.4,0.3,x,x
Cc1cc(C(=O)CSc2nnc(Nc3ccccc3)s2)c(C)n1CC1CCCO1 (stereo not given),-0.311,5.3,-0.205,10.5,9.9,-2.0,x,x
CC(C)c1nc2oc3c(NCC4CCCO4)ncnc3c2c2c1COC(C)(C)C2 (stereo not given),4.5*,-11.0,-0.0586,-50.2,-3.0,-0.6,-25.9,-41.6
Cn1c(=O)c2c(nc(CN3CCN(C(=O)c4ccco4)CC3)n2Cc2ccccc2F)n(C)c1=O,0.00987,33.8,1.85,-26.9,-6.0,0.1,x,x
O=C(NCC(=O)N(Cc1cccs1)C(C(=O)NC1CCCC1)c1ccco1)c1cccs1 (stereo not given),3.21*,-7.2,-1.21,2.6,4.0,-0.5,-17.3,u
CC(C)COC(=O)NCCOC(=O)Nc1cccc(Cl)c1,7.52*,-14.7,-2.16*,70.1*,-16.1,-1.0,-0.806,-84.9*
COc1ccc(C2C=C(c3ccccc3)Nc3nc(CCCO)nn32)cc1 (stereo not given),9.26*,0.3,0.059,8.0,-15.4,-0.1,71.9*,37.1
CCCN(CCC)C(=O)c1c(C)[nH]c(C(=O)OCC)c1C,0.0532,6.2,-1.34,-3.0,-9.2,-0.9,x,x
O=C(c1oc2ccccc2c1CSCc1ccccc1)N1CCN(c2ncccn2)CC1,7*,-22.2,-0.737,20.4,-21.8,-1.7,-7.62,u
Cc1ccc(C(=O)N2CCN(S(C)(=O)=O)C2)cc1,4.01*,-13.0,1.13,3.9,-16.4,-0.4,u,-59.6
CCOC(=O)C1CCN(C(=O)C2c3ccccc3C(=O)N(C)C2c2ccc(OC)cc2)CC1 (stereo not given),10.1*,-4.9,-0.71,x,-10.7,x,u,-38.7
COc1ccc(Cn2nnc3c(=O)[nH]c(C(=O)NCCc4ccc(F)cc4)nc32)cc1OC,-0.121,17.8,-0.462,-9.7,7.2,0.2,x,x
O=C(Nc1cccc(Cl)c1)Nc1nccs1,3.54*,71.9*,-1.21,-3.5,31.6,0.1,-11.3,u
O=C(COc1cccc(NC(=O)c2ccco2)c1)c1ccc(F)cc1,5.7*,9.7,-1.1,x,31.4,-0.6,u,u
COc1ccc(C(=O)CSc2nc(SC)ns2)cc1OC,-2.84*,-1.0,-0.727,x,5.1,-1.1,-17.4,-25
O=C(c1ccco1)N1CCN(CC2CC3C=CC2C3)CC1 (stereo not given),6.21*,23.8,-2.41*,15.3,28.8,-0.6,u,-57.4
COc1ccc2c(c1OC)C(=O)N1c3cccc(Cl)c3C(=O)OC21 (stereo not given),0.0171,1.3,-0.485,-24.4,-2.8,-0.2,x,x
COC(=O)C(C)n1cnc2c(cnn2-c2ccc(Cl)cc2)c1=O (stereo not given),4.63*,46.7,-0.169,-10.8,52.6*,0.7,-5.04,-42.6
O=C(OC(C(=O)NCC1CCCO1)c1ccccc1F)c1ccco1 (stereo not given),0.0205,-20.2,0.454,-18.9,5.5,0.0,x,x
Cc1cccc(Cn2cnc3c(nnn3Cc3ccccc3F)c2=O)c1,10.8*,19.3,-2.69*,-9.0,13.3,-0.5,-34.2*,-72.2
O=S(=O)(Nc1ccccn1)c1ccc(C2CCCCC2)cc1,x,-14.8,x,-6.0,-2.5,-0.4,x,x
COC(=O)c1ccc2c(=O)sc(N3CCC(C(N)=O)CC3)nc2c1,23.8*,20.1,0.361,x,-3.9,x,132*,136*
COCc1cc(C)nc(SCC(=O)Nc2ccc3c(c2)OCO3)c1C#N,-0.616,-5.5,0.2,-4.3,-8.3,-0.9,x,x
